Published values collected from several papers.
Lines come from different studies, so protocols differ.
Target: Serine/threonine-protein kinase Nek6 (NEK6, Homo sapiens, UniProt Q9HC98)

Structure (SMILES)	effect on	mode	method	tested at	quantity	result
CCCCN(CCCC)C(=O)CN1C[C@H](c2cc(OC)c3c(c2)OCO3)[C@@H](C(=O)O)[C@@H]1CC(C)(C)CCC	cell-free assay	–	competition with immobilised ligand	1 µM	remaining binding	100%
CN1CC(Oc2cnc(C#N)cc2-c2ccn3nc(NC(=O)C4CC4)cc3c2)C1	enzyme activity	inhibitor	–	1 µM	inhibition	2%
CC/C(=N\NC(=O)NCc1cccc(O)c1)c1ccc(O)c(C)c1O	enzyme activity	inhibitor	–	0.1 µM	inhibition	0.2%
CO[C@@H](C)c1c(Nc2ccc([C@H](N(C)C(=O)C3CCS(=O)(=O)CC3)C(F)(F)F)cc2)cnc2cc(Cl)nn12	cell-free assay	–	competition with immobilised ligand	1 µM	remaining binding	97%
O=C1NC(=O)c2cc(Nc3ccc(F)cc3)c(Nc3ccc(F)cc3)cc21	cell-free assay	–	–	0.5 µM	remaining signal	109%
Cn1cc(Cl)c2c(Oc3c(F)cc(Nc4cc(Cl)nc(N)n4)cc3F)ccnc21	cell-free assay	–	competition with immobilised ligand	0.1 µM	remaining binding	100%
CNC(=O)c1cc(Oc2ccc(NC(=O)Nc3ccc(Cl)c(C(F)(F)F)c3)cc2)ccn1	enzyme activity	inhibitor	–	10 µM	inhibition	-16%
COc1cc2ncnc(Nc3ccc(Oc4ccccc4)cc3C)c2cc1OC	enzyme activity	inhibitor	–	1 µM	inhibition	-8%
CCOCCn1cc(C(=O)Nc2ccc(-n3nc(-c4cccnc4)cc3C(F)(F)F)cn2)ccc1=O	cell-free assay	–	competition with immobilised ligand	1 µM	remaining binding	96%
FC(F)(F)Oc1cccc(-c2cnc3ccc(-c4ccncc4)nn23)c1	enzyme activity	inhibitor	radiometric	5 µM	activity vs control	93%
CCN(CC)CCNC(=O)c1c(C)[nH]c(/C=C2\C(=O)Nc3ccc(F)cc32)c1C	enzyme activity	inhibitor	–	10 µM	inhibition	-9%
Cc1ccc(NC(=O)c2ccc(C)c(C(F)(F)F)c2)cc1C#Cc1nn(C2CCC(O)CC2)c2ncnc(N)c12 (stereo not shown)	cell-free assay	–	–	10 µM	remaining signal	98%
Nc1ncnc2occ(-c3ccc(NC(=O)Nc4cc(C(F)(F)F)ccc4F)cc3)c12	cell-free assay	inhibitor	–	20 µM	remaining signal	0.15%
